ChEMBL document CHEMBL1135624, “Parallel synthesis of potent, pyrazole-based inhibitors of Helicobacter pylori dihydroorotate dehydrogenase” (J Med Chem, 2002)
In brackets after ≈: the same amount, converted by molar mass.

Key:
[1] = tested on: Helicobacter pylori; test: Minimum Inhibitory concentration against Helicobacter pylori; type: functional
Summary of the method: (§1)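 Whole-cell antimicrobial MIC against a reference American Type Culture Collection *H. pylori* strain, reported in μg/mL.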

[2] = target: Dihydroorotate dehydrogenase (quinone), mitochondrial (Homo sapiens, UniProt Q02127); test: Inhibition of human dihydroorotate dehydrogenase (DHODase)
[3] = tested on: Helicobacter pylori; test: Minimum inhibitory concentration measured against compound 1 resistant Helicobacter pylori isolate; type: functional
Summary of the method: (§2)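 Spontaneously resistant H. pylori mutants were isolated by plating cells on the selecting pyrazole, with the same method for each of the two selecting agents. Each resistant isolate was then tested for MIC against the pyrazole not used to select it, as a cross-resistance check.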

[4] = tested on: Helicobacter pylori; test: Minimum inhibitory concentration measured against compound 13 resistant Helicobacter pylori isolate; type: functional; summary of the method: as §2
[5] = Minimum inhibitory concentration measured against wild type.; type: functional; details: Helicobacter pylori; summary of the method: as §1

Sequence of Dihydroorotate dehydrogenase (quinone), mitochondrial (Q02127 whole entry): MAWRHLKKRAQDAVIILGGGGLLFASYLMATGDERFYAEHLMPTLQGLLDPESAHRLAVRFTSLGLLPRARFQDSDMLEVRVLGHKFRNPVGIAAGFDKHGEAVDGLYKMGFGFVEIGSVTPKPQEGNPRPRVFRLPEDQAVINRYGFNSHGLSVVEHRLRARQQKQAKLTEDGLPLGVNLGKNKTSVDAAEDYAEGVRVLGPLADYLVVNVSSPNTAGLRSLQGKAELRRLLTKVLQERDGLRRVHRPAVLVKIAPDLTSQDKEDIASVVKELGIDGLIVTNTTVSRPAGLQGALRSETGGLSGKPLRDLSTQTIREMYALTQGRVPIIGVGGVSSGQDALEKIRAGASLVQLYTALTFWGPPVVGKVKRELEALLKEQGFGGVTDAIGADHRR

SMILES	MIC [1]	Ki [2]	MIC [3]	MIC [4]	MIC [5]
CC(C)CNC(=O)c1cc(C(=O)NCc2ccccc2)nn1-c1ccc(Cl)cc1	> 64 µg/mL	> 50 µM	–	–	–
COc1ccc(-n2nc(C(=O)Nc3ccc(C(=O)N4CCCC4)cc3)cc2C(=O)NCc2ccccc2)cc1	> 32 µg/mL	–	–	–	–
O=C(NCc1cccnc1)c1cc(C(=O)Nc2ccc(N3CCCCC3)cc2)n(-c2ccc(Cl)cc2)n1	2 µg/mL (≈ 3.88 µM)	> 50 µM	–	–	–
COc1ccc(-n2nc(C(=O)NCC(C)C)cc2C(=O)Nc2ccc(C(=O)N3CCCC3)cc2)cc1	64 µg/mL (≈ 131 µM)	> 50 µM	–	–	–
COc1ccc(-n2nc(C(=O)NCc3cccnc3)cc2C(=O)Nc2ccccc2)cc1	0.5 µg/mL (≈ 1.17 µM)	> 50 µM	32 µg/mL (≈ 74.9 µM)	24 µg/mL (≈ 56.1 µM)	0.5 µg/mL (≈ 1.17 µM)
O=C(NCc1ccccc1)c1cc(C(=O)Nc2ccccc2)n(-c2ccc(Cl)cc2)n1	0.125 µg/mL (≈ 0.29 µM)	50 µM	–	–	–
Cc1ccc(CNC(=O)c2cc(C(=O)Nc3ccccc3)n(-c3ccc(Cl)cc3)n2)cc1	32 µg/mL (≈ 71.9 µM)	> 50 µM	–	–	–
COc1ccc(-n2nc(C(=O)NC(c3ccccc3)c3ccccc3)cc2C(=O)NCc2ccccc2)cc1	> 32 µg/mL	> 50 µM	–	–	–
O=C(NCc1cccnc1)c1cc(C(=O)Nc2ccccc2)n(-c2ccc(Cl)cc2)n1	0.25 µg/mL (≈ 0.579 µM)	> 50 µM	–	–	–
NC(=O)c1ccc(NC(=O)c2cc(C(=O)NCc3ccccc3)nn2-c2ccc(Cl)cc2)cc1	8 µg/mL (≈ 16.9 µM)	> 50 µM	–	–	–
COc1ccc(-n2nc(C(=O)NCc3ccccc3)cc2C(=O)Nc2ccc(C(=O)N3CCCC3)cc2)cc1	3 µg/mL (≈ 5.73 µM)	> 50 µM	> 64 µg/mL	> 64 µg/mL	3 µg/mL (≈ 5.73 µM)
COc1ccc(-n2nc(C(=O)NCC3CCCO3)cc2C(=O)Nc2ccc(C(=O)N3CCCC3)cc2)cc1 (centres undefined)	> 32 µg/mL	> 50 µM	–	–	–
